The source of these data is ChEMBL document CHEMBL5357044, “Discovery of a dual-acting inhibitor of interleukin-1β and STATs for the treatment of inflammatory bowel disease” (RSC Med Chem, 2024).

Each structure is given as a SMILES string. Active and inactive are the calls of the source. No cut-off for these calls is given here.

Experiment [1] has as its target NACHT, LRR and PYD domains-containing protein 3 (Mus musculus, UniProt Q8R4B8). The experiment in a line: Inhibition of NLRP3 inflammasome activation in mouse J774.A1 cells assessed as reduction in LPS-stimulated IL-1beta level pretreated for 1 hr followed by nigericin treatment for 1 hr by ELISA. In kind it is cell-based. The essentials:
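J774A.1 cells (DMEM, 10% FBS) primed with LPS 1 μg mL−1 for 5 h, compound 1 h, then nigericin 10 μM for 1 h. Supernatant IL-1β by ELISA; IC50 from three separate determinations.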

For experiment [2], the system named is Colon. Nature of the experiment: Anti-colitis activity against DSS-induced ulcerative colitis mouse model assessed as decrease in IL-1beta level in colon tissue at 0.2 to 0.6 mg/kg, ip treated every 72 hrs for 9 days by ELISA. Format: functional, organism-based. The following applies: dose 0.2-0.6 mg/kg, time 9.0 day. The gist of the method: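 Colitis induced with 2.5% DSS in drinking water on days 1–7, plain water days 8–9. Compound given i.p. at 0.2 and 0.6 mg kg−1 in 50% PEG300 on days 2, 5 and 8. Mice killed on day 9; colon tissue cytokines measured by ELISA. Mean ± s.e.m.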

In experiment [3] the test system is Mus musculus. The experiment in a line: Anti-colitis activity against DSS-induced ulcerative colitis mouse model assessed as decrease in hemafecia at 0.2 to 0.6 mg/kg, ip treated every 72 hrs for 9 days. Format: functional, organism-based. To be noted: dose 0.2-0.6 mg/kg, time 9.0 day. The essentials: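 Mice given 2.5% DSS water days 1–7, then water to day 9. Dosing: i.p. 0.2 or 0.6 mg kg−1 in 50% PEG300 on days 2, 5, 8. Body weight and fecal occult blood scored daily. Colon length measured after sacrifice on day 9. Mean ± s.e.m.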

In experiment [4] the test system is Colon. Nature of the experiment: Anti-colitis activity against DSS-induced ulcerative colitis mouse model assessed as decrease in infiltration of inflammatory cells in colon tissue at 0.2 to 0.6 mg/kg, ip treated every 72 hrs for 9 days by H and E staining based analysis. In kind it is functional, organism-based. The following applies: dose 0.2-0.6 mg/kg, time 9.0 day. The essentials: (§1)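 Colons were taken on day 9 from 2.5% DSS-fed mice (DSS days 1–7). Dosing was i.p. 0.2 or 0.6 mg kg−1 in 50% PEG300 on days 2, 5, 8. H&E-stained sections imaged at ×20 and scored for inflammatory infiltration, goblet cell depletion and crypt loss.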

The test system of experiment [5] is Colon. The experiment in a line: Anti-colitis activity against DSS-induced ulcerative colitis mouse model assessed as increase in goblet cells in colon tissue at 0.2 to 0.6 mg/kg, ip treated every 72 hrs for 9 days by H and E staining based analysis. Format: functional, organism-based. To be noted: dose 0.2-0.6 mg/kg, time 9.0 day. The gist of the method:
as §1

The target of experiment [6] is T1, Interferon-inducible protein AIM2 (Mus musculus) (UniProt Q91VJ1).
T1 sequence (whole entry): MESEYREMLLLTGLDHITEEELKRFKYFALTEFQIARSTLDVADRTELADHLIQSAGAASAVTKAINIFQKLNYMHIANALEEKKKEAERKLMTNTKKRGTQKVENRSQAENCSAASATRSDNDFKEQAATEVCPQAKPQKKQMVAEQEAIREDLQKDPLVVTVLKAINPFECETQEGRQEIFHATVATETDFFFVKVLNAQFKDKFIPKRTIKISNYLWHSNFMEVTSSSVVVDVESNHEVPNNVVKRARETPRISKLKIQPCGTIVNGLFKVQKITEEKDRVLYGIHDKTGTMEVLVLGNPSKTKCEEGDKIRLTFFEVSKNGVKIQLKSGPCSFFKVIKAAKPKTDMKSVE
Nature of the experiment: Inhibition of AIM2 inflammasome activation in mouse BMDM cells assessed as reduction in LPS-stimulated IL-1beta level at 50 to 200 nM pretreated for 1 hr followed by poly(dA/dT) treatment for 4 hrs by ELISA. Format: cell-based. The following applies: dose 50-200 nM, time 5.0 hrs. The gist of the method:
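BMDMs (RPMI 1640, 10% FBS, Glutamax, 20 ng mL−1 M-CSF) primed with 0.5 μg mL−1 LPS for 3 h, then compound for 1 h. Stimulated 4 h with FLA-ST Ultrapure 2.5 μg mL−1 (NLRC4) or poly(dA/dT) 0.25 μg mL−1 (AIM2). IL-1β measured by ELISA.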

The subject of experiment [7] is Intestine. Nature of the experiment: Anti-colitis activity against DSS-induced ulcerative colitis mouse model assessed as decrease in STAT-5 level in intestinal tissue at 0.2 to 0.6 mg/kg, ip treated every 72 hrs for 9 days by Western blot analysis. In kind it is functional, organism-based. To be noted: dose 0.2-0.6 mg/kg, time 9.0 day. The gist of the method:
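DSS model (2.5% in drinking water days 1–7, water days 8–9). Dosing was i.p. at 0.2 and 0.6 mg kg−1 in 50% PEG300 on days 2, 5, 8. Intestinal tissue taken at sacrifice on day 9. Lysed in RIPA with protease inhibitor and BCA-quantified, then run on SDS-PAGE/PVDF and probed for STAT1, STAT3, STAT5 and caspase-1. ECL detection.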

Experiment [8] concerns the target NACHT, LRR and PYD domains-containing protein 3 (Mus musculus) (UniProt Q8R4B8). Nature of the experiment: Inhibition of NLRP3 inflammasome activation in mouse BMDM cells assessed as reduction in LPS-stimulated ASC specks formation at 50 to 200 nM pretreated for 1 hr followed by nigericin treatment for 30 mins by immunofluorescence analysis. Format: cell-based. To be noted: dose 50-200 nM, time 1.5 hrs. The essentials: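 BMDMs primed with LPS 1.5 μg mL−1 for 3 h at 37 °C, compound for 1 h, nigericin 10 μM for 30 min. Fixed in 4% paraformaldehyde and permeabilized with 1% Triton X-100. Blocked in 1% BSA, primary antibody overnight at 4 °C, rhodamine secondary plus DAPI. ASC specks counted by fluorescence microscopy.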

NACHT, LRR and PYD domains-containing protein 3 (Mus musculus), sequence (Q8R4B8 whole entry, the tested form may be a part): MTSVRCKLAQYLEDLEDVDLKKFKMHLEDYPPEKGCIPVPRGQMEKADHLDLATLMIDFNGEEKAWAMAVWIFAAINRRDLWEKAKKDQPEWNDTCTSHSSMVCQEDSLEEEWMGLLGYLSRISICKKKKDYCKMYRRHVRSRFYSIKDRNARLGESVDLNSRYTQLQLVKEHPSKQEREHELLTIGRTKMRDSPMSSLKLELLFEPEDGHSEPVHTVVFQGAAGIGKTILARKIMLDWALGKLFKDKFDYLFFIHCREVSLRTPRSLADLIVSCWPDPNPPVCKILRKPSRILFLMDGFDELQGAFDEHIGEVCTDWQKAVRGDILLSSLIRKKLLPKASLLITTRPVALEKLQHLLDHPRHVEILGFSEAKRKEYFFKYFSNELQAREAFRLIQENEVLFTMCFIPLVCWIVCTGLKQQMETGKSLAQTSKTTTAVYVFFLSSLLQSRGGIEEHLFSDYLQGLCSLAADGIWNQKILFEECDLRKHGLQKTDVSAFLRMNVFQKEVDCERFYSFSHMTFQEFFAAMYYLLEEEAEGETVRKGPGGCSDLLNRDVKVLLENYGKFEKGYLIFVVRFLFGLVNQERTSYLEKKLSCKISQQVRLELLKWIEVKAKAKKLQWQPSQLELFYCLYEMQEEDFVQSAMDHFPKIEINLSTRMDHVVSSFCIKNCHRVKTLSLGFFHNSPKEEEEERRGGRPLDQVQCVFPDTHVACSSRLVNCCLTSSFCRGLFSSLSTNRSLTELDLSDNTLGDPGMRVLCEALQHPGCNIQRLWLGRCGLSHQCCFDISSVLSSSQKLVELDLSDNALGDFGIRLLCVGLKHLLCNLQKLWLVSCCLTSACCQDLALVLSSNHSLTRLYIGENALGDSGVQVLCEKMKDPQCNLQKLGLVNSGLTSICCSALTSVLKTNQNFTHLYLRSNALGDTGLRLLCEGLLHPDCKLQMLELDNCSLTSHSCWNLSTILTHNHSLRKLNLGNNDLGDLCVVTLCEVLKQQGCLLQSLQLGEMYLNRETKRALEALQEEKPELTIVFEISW
NACHT, LRR and PYD domains-containing protein 3, sequence (Q8R4B8 whole entry, the tested form may be a part): as above

On to `Cc1cc(/C=C/C(=O)c2ccc(C(=O)N[C@@H](Cc3ccccc3)C(=O)N[C@@H](CC(C)C)B(O)O)cc2)cc(C)c1O`, for which the IC50 in experiment [1] came out at 130 nM. Also, the outcome in experiment [2], in experiment [3], in experiment [4], in experiment [5] and in experiment [7] was Active. Besides, the inhibition result in experiment [6] and in experiment [8] was “Active” throughout.
